Test results as given in ChEMBL document CHEMBL1152619, “Synthesis and structure-activity relationships of dehydroaltenusin derivatives as selective DNA polymerase alpha inhibitors” (Bioorg Med Chem, 2009).
The source made the active and inactive calls. No cut-off for these calls is given here.

Columns and labels:
[1] = Inhibition of calf thymus DNA polymerase alpha by [3H]dTTP incorporation assay; design: species or system Bos taurus
Method in brief: (§1)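 Enzymes: pol α immunoaffinity-purified from calf thymus; pol β purified from a recombinant rat pol β expression plasmid. Template-primer was poly(dA)/oligo(dT)12–18 (A/T = 2/1) with [³H]-dTTP as substrate. Inhibitor–enzyme premix was added to standard reaction mixture and incubated for 60 min at 37 °C. Remaining activity was expressed relative to the no-inhibitor control (100%).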

[2] = Selectivity index, ratio of IC50 for rat DNA polymerase beta to IC50 for calf thymus DNA polymerase alpha
[3] = molecular target: DNA polymerase beta (Rattus norvegicus, UniProt P06766); experiment: Inhibition of rat DNA polymerase beta by [3H]dTTP incorporation assay; method in brief: as §1
[4] = species: Bos taurus; experiment: Inhibition of calf thymus DNA polymerase alpha assessed as complete inhibition of enzyme activity at 4 uM by [3H]dTTP incorporation assay
[5] = molecular target: Myosin light chain kinase, smooth muscle (Homo sapiens, UniProt Q15746); experiment: Inhibition of MLCK
Chain of Myosin light chain kinase, smooth muscle (Q15746 whole entry): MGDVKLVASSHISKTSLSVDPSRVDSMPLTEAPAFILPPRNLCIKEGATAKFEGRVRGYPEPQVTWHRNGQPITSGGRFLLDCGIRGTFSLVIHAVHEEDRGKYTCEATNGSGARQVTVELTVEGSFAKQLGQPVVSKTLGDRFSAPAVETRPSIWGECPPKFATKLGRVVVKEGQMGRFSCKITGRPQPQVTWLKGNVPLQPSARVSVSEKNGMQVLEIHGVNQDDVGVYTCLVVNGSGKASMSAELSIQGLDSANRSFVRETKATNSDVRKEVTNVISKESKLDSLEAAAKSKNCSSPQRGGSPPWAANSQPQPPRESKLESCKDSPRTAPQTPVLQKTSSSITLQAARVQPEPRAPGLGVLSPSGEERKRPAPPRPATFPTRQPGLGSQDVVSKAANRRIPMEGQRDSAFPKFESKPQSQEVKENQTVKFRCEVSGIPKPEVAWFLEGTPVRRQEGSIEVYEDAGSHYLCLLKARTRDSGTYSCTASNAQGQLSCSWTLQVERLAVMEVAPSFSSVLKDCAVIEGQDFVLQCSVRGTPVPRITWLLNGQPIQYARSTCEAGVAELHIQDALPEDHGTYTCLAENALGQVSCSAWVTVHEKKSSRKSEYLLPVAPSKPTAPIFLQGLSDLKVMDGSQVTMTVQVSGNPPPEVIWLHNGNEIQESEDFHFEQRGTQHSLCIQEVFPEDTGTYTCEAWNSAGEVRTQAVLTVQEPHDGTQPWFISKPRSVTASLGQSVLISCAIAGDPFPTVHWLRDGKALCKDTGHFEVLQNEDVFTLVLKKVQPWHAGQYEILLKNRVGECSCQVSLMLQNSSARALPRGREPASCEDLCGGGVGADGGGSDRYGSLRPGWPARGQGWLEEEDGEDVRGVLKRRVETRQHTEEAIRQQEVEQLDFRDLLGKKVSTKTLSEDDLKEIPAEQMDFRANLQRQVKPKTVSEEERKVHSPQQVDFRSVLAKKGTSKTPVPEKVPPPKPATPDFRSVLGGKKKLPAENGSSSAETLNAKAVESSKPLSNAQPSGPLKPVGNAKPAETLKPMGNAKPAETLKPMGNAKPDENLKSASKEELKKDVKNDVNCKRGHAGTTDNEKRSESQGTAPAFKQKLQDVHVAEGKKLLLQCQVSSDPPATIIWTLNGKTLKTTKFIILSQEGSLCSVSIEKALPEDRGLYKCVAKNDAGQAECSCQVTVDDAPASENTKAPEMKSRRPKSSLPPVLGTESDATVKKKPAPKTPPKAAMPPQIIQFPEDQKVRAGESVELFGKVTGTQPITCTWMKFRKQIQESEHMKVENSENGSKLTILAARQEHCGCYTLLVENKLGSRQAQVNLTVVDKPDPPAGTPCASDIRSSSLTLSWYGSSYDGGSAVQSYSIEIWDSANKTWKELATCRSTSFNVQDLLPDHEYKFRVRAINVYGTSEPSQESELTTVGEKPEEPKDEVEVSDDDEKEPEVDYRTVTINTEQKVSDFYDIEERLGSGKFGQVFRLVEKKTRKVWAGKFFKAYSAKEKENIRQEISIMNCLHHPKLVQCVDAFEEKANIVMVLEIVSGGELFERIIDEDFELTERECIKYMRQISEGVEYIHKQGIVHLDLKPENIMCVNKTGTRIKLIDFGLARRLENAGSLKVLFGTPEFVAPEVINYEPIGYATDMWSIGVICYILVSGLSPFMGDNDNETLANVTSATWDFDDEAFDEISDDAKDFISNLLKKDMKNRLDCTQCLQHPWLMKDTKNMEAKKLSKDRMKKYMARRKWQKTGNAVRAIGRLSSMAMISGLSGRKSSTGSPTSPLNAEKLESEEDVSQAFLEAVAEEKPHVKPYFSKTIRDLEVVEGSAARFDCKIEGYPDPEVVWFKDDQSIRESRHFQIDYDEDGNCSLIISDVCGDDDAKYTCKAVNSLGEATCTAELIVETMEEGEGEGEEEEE

Row | IC50 ([1]; read-out: IC50) [µM] | IC50 [1] | Ratio IC50 [2] | IC50 [3] [µM] | Activity [4] | IC50 [5] [µM] | SMILES
1 | > 200 |  |  |  |  |  | CC12C=CC(=O)C=C1c1cccc(O)c1C(=O)O2 (stereo not given)
2 | 0.18 | Dose-dependent effect | 194 | 35 |  |  | CCCOc1cc(O)c2c(c1)C1=CC(=O)C(O)=CC1(C)OC2=O (stereo not given)
3 | 0.89 | Dose-dependent effect | 142 | 126 |  |  | CC12C=C(O)C(=O)C=C1c1cc(O)cc(O)c1C(=O)O2 (stereo not given) [DESMETHYLDEHYDROALTENUSIN]
4 | 0.06 | Dose-dependent effect | 183 | 11 |  |  | CCCCCCCCCCCCOc1cc(O)c2c(c1)C1=CC(=O)C(O)=CC1(C)OC2=O (stereo not given)
5 | 0.09 | Dose-dependent effect | 267 | 24 |  |  | CCCCCCOc1cc(O)c2c(c1)C1=CC(=O)C(O)=CC1(C)OC2=O (stereo not given)
6 | 0.68 | Dose-dependent effect | 94.1 | 64 | Active | 0.69 | COc1cc(O)c2c(c1)C1=CC(=O)C(O)=CC1(C)OC2=O (stereo not given) [DEHYDROALTENUSIN]
7 | > 200 |  |  |  |  |  | COc1cc(O)c2c(c1)C1=CC(=O)C=CC1(C)OC2=O (stereo not given)

Row | SMILES | IC50 ([1]; read-out: IC50) [µM] | IC50 [1] | Ratio IC50 [2] | IC50 [3] [µM] | Activity [4] | IC50 [5] [µM]
8 | COc1cc(O)c2c(=O)oc3cc(O)c(O)cc3c2c1 | > 200 |  |  |  |  | 
9 | COc1cc(O)c2c(=O)oc3cc(OCc4ccccc4)c(OCc4ccccc4)cc3c2c1 | > 200 |  |  |  |  | 
10 | CC12C=C(O)C(=O)C=C1c1cccc(O)c1C(=O)O2 (stereo not given) | 0.24 | Dose-dependent effect | 371 | 89 |  | 
